ChEMBL document CHEMBL1127460, “Cancer chemopreventive 3-substituted-4-oxoretinoic acids” (J Med Chem, 1994)

Legend:
[1] = biological target: T1, Ornithine decarboxylase (Mus musculus) (UniProt P00860); assay: In vivo inhibition of ornithine de-carboxylase (ODC) activity induced by 12-0-tetradecanoylphorbol 13-acetate (TPA) in mouse skin; format: functional, organism-based
T1 sequence (whole entry): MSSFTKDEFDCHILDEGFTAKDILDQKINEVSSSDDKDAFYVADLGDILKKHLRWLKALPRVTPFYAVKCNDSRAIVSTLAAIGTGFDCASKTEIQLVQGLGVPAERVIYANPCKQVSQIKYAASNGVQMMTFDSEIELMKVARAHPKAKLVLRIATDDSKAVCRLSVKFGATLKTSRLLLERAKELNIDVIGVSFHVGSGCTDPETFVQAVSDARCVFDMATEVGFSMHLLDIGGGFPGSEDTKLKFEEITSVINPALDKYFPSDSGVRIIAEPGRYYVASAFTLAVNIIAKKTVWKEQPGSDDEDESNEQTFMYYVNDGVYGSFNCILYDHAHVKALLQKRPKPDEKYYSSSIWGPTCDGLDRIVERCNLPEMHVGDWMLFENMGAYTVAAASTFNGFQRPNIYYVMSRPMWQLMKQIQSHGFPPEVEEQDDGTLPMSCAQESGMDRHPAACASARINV
Summary of the method: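 Mouse-skin assay of TPA induction of ornithine decarboxylase, after Verma et al. Retinoid-treated groups are compared with TPA-induced controls. ODC activity is expressed as a percentage of control-group activity and averaged over the stated number of tests.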

[2] = biological target: T1, Ornithine decarboxylase (Mus musculus); assay: Inhibition of TPA-induced ODC activity as percentage of the average no. of papillomas / mouse in groups of control mice was determined using papilloma assay; format: functional; design: concentration or dose not given beside the values
Summary of the method: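 CD-1 female mice, shaved skin, initiated once with 51.2 μg DMBA in 0.2 mL acetone. From two weeks later, TPA 2 nmol in acetone twice weekly to the same area for 12–15 weeks. Tumors per mouse counted at the end, 10–15 mice per group. Group averages are expressed as a percentage of controls and averaged across experiments.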

| Average [1] | Control [2] | Compound |
| --- | --- | --- |
| 40% | 57% | CCC1CC(C)(C)C(/C=C/C(C)=C/C=C/C(C)=C/C(=O)O)=C(C)C1=O (stereo unspecified) |
| 34% | 38% | CC1=C(/C=C/C(C)=C/C=C/C(C)=C/C(=O)O)C(C)(C)CC(Cc2ccccc2)C1=O (stereo unspecified) |
| 56% | 78% | COC(=O)/C=C(C)/C=C/C=C(C)/C=C/C1=C(C)C(=O)C(Cc2ccccc2)CC1(C)C (stereo unspecified) |
| 31% | 20% | COC(=O)/C=C(C)/C=C/C=C(C)/C=C/C1=C(C)C(=O)C(C/C=C/c2ccccc2)CC1(C)C (stereo unspecified) |
| 23% | 39% | CC1=C(/C=C/C(C)=C/C=C/C(C)=C/C(=O)O)C(C)(C)CC(C/C=C/c2ccccc2)C1=O (stereo unspecified) |
| 47% | 64% | C#CCC1CC(C)(C)C(/C=C/C(C)=C/C=C/C(C)=C/C(=O)O)=C(C)C1=O (stereo unspecified) |
| 68% | 47% | C=CCC1CC(C)(C)C(/C=C/C(C)=C/C=C/C(C)=C/C(=O)O)=C(C)C1=O (stereo unspecified) |

The remaining lines, values behind:

| Compound | Average [1] | Control [2] |
| --- | --- | --- |
| C=CCC1CC(C)(C)C(/C=C/C(C)=C/C=C/C(C)=C/C(=O)OC)=C(C)C1=O (stereo unspecified) | 56% | 42% |
| CC1=C(/C=C/C(C)=C/C=C/C(C)=C/C(=O)Nc2ccc(O)cc2)C(C)(C)CCC1 | 60% | 89% |
| COC(=O)/C=C(C)/C=C/C=C(C)/C=C/C1=C(C)C(=O)CCC1(C)C | 18% | 25% |
| CCC1CC(C)(C)C(/C=C/C(C)=C/C=C/C(C)=C/C(=O)OC)=C(C)C1=O (stereo unspecified) | 31% | 68% |
| COC(=O)/C=C(C)/C=C/C=C(C)/C=C/C1=C(C)C(=O)C(C)(C)CC1(C)C | 22% | 22% |
| CC1=C(/C=C/C(C)=C/C=C/C(C)=C/C(=O)O)C(C)(C)CCC1=O (stereo in doubt; 3a) | 17% | 39% |
| CC1=C(/C=C/C(C)=C/C=C/C(C)=C/C(=O)O)C(C)(C)CCC1 | 8% | 16% |
| CC1=C(/C=C/C(C)=C/C=C/C(C)=C/C(=O)O)C(C)(C)CC(C)C1=O (stereo unspecified) | 26% | 29% |
| COC(=O)/C=C(C)/C=C/C=C(C)/C=C/C1=C(C)C(=O)C(C)CC1(C)C (stereo unspecified) | 28% | 27% |
| CC1=C(/C=C/C(C)=C/C=C/C(C)=C/C(=O)O)C(C)(C)CC(C)(C)C1=O | 26% | 25% |
| C#CCC1CC(C)(C)C(/C=C/C(C)=C/C=C/C(C)=C/C(=O)OC)=C(C)C1=O (stereo unspecified) | 34% | 40% |
